Columns and labels:
Format in all cases: cell-based
HT-29 cells = experiment: CCK-8 anti-proliferation assay, HT-29; settings: Homo sapiens, HT-29, 72 h, read-out: IC50 HT-29, HT-29 cells, 72 h, CCK-8
HCT-116 cells = experiment: CCK-8 anti-proliferation assay, HCT-116; settings: Homo sapiens, HCT-116, 72 h, read-out: IC50 HCT-116, HCT-116 cells, 72 h, CCK-8
How it was run: (§1)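 HCT-116 and HCT-15 were grown in McCoy's 5A, and NCM-460 in RPMI 1640, each with 10% FBS and 1% penicillin-streptomycin at 37 °C, 5% CO2. Cells were seeded at 4 × 10^3 per well overnight, then exposed to graded concentrations of test compound for 72 h. Medium was replaced with fresh medium containing 10% CCK-8; A450 was read after 1 h at 37 °C. […] At least three independent experiments.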

HCT-15 cells = experiment: CCK-8 anti-proliferation assay, HCT-15; settings: Homo sapiens, HCT-15, 72 h, read-out: IC50 HCT-15, HCT-15 cells, 72 h, CCK-8
How it was run: as §1

NCM-460 cells = experiment: CCK-8 cytotoxicity, normal colon cell line NCM-460; settings: Homo sapiens, NCM460, 72 h, read-out: IC50 NCM-460, normal human colon cell line NCM-460, 72 h, CCK-8
How it was run: as §1

Structure (SMILES)	IC50 (HT-29 cells)	IC50 (HCT-116 cells)	IC50 (HCT-15 cells)	IC50 (NCM-460 cells)
O=c1[nH]cc(F)c(=O)[nH]1 [5-FU, 5-fluorouracil, reference compound]	3.63 ± 0.611 µM	1.38 ± 0.21 µM	13.3 ± 2.01 µM	3.94 ± 1.41 µM
CC1(C)C[C@H]2[C@H]1CC[C@]1(C)CCC[C@@]2(n2cc(C(=O)NCCN)nn2)C1 [NC-14]	45.9 ± 11.1 µM			
CC1(C)C[C@H]2[C@H]1CC[C@]1(C)CCC[C@@]2(n2cc(C(=O)N3CCNCC3)nn2)C1 [NC-16]	4.02 ± 0.14 µM	17.9 ± 1.01 µM	11.7 ± 0.85 µM	26.1 ± 3.1 µM
CC1(C)C[C@H]2[C@H]1CC[C@]1(C)CCC[C@@]2(n2cc(C(=O)NC3CCNCC3)nn2)C1 [NC-18]	3.17 ± 0.24 µM	14.7 ± 1.79 µM	14.9 ± 0.98 µM	18.6 ± 4.58 µM

Reference: paper PMC12699372 (RSC Advances, 2025)
